Experiment [1] deals with Integrin alpha-IIb/beta-3 (Homo sapiens, UniProt P05106+P08514). Briefly: Binding affinity against integrin alpha 2b-beta 3 in enzyme linked immunosorbent assay (ELISA). In outline: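 Purified human platelet αIIbβ3 (from outdated platelets, octyl glucoside extract) in TBS with 20 mM octyl glucoside, 2 mM MgCl2 and 2 mM CaCl2 binds to plate-coated human fibrinogen (10 µg/mL in TBS) with 10-fold serial peptide dilutions for 3 h at room temperature. Bound receptor is detected with rabbit anti-αIIbβ3, then HRP anti-rabbit IgG, with o-phenylenediamine/H2O2 at pH 5.0. IC50 is reported.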
On the technique in general: An ELISA detects its analyte on a solid surface through an enzyme-linked reagent.

A further experiment concerns the target Integrin alpha-5/beta-1 (Homo sapiens, UniProt P05556+P08648). Briefly: Binding affinity against integrin alpha5-beta1 in enzyme linked immunosorbent assay (ELISA).
In another experiment the target is Integrin alpha-V/beta-5 (Homo sapiens, UniProt P06756+P18084). Briefly: Binding affinity against integrin alpha V-beta5 in enzyme linked immunosorbent assay (ELISA). In outline: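 It is added to wells coated with human vitronectin in 0.1 M carbonate, pH 9.6, with 10-fold serial peptide dilutions for 3 h at room temperature. Detection uses rabbit anti-VnR, HRP anti-rabbit IgG and o-phenylenediamine/H2O2.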

*1 amine or outer side, *2 acyl side, *3 side chain or, on linkers, in order; H or OH if unused. Where a SMILES comes first, the peptide text is derived from it. Bridges are numbered along the chain shown (N, C = ends). X2 = N[C@H](C(=O)[*:1])C1(S[*:2])CCCCC1

Sequence of Integrin alpha-IIb/beta-3 (P05106 27-788 limits assumed): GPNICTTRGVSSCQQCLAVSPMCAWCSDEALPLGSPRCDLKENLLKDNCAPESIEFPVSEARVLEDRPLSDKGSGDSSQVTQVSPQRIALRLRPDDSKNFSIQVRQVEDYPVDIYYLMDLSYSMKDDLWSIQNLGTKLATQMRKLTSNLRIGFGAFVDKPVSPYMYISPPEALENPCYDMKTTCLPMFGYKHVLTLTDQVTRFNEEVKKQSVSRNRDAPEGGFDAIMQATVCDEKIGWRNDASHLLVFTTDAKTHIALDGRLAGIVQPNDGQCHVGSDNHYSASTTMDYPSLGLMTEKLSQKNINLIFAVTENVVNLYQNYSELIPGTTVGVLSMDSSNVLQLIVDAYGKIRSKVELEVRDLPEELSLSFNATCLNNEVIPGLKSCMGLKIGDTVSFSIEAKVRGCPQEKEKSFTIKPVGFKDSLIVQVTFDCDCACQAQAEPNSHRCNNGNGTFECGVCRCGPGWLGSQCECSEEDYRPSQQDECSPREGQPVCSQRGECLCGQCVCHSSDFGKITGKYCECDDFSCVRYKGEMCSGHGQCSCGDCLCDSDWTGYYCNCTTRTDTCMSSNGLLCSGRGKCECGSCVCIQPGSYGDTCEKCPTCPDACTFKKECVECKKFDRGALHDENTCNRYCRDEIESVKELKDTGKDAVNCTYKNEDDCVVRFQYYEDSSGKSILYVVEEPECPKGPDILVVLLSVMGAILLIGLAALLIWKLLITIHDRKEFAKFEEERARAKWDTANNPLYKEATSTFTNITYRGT
Sequence of Integrin alpha-IIb/beta-3 (P08514 32-887 limits assumed): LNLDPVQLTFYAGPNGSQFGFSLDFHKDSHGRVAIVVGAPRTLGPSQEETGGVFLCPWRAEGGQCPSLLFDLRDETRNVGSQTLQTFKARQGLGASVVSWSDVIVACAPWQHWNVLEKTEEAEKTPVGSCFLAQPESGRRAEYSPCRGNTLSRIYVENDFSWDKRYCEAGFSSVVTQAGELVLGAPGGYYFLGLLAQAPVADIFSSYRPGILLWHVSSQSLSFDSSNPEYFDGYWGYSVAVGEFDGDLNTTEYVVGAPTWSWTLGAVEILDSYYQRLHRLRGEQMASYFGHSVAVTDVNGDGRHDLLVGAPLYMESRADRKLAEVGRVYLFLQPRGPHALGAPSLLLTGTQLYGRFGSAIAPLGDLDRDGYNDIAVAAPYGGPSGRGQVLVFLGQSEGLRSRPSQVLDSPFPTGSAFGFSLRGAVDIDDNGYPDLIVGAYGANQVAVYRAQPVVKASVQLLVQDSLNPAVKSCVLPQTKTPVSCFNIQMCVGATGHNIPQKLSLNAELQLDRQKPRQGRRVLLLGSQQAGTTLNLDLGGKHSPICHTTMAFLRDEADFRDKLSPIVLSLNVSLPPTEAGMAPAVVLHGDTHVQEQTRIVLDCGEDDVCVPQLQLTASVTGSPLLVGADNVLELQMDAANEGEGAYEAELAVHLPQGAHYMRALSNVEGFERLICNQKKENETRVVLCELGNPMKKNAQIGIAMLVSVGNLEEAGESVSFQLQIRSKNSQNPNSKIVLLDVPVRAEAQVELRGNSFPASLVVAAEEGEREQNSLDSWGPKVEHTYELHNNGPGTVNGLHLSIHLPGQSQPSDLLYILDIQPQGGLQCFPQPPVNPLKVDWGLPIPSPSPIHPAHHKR
Sequence of Integrin alpha-IIb/beta-3 (P08514 891-1039 limits assumed): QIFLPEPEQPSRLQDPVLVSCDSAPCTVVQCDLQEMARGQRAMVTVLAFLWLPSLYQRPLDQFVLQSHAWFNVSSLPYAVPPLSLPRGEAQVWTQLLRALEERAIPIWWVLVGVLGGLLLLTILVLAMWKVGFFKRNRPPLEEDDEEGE
Sequence of Integrin alpha-5/beta-1 (P05556 21-798 limits assumed): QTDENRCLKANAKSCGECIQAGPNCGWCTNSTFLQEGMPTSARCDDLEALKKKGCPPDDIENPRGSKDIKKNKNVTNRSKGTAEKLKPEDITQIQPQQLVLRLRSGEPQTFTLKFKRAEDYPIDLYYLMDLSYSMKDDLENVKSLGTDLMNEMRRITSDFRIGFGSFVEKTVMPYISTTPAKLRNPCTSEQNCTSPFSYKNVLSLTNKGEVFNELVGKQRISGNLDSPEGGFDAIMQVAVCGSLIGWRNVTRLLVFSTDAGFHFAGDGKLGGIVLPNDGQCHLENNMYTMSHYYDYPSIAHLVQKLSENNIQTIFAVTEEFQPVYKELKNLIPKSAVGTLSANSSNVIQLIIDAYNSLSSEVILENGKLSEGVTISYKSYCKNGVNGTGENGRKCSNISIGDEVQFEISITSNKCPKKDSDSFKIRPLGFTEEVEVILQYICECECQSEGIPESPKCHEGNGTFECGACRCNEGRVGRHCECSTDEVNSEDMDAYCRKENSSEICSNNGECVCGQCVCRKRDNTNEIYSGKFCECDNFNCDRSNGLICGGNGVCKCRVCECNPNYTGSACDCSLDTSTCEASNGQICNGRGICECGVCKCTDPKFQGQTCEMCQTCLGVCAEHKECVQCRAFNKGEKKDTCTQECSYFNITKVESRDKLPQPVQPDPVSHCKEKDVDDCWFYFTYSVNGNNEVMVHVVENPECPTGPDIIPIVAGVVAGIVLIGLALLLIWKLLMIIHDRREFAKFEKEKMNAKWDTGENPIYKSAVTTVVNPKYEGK
Sequence of Integrin alpha-5/beta-1 (P08648 42-894 limits assumed): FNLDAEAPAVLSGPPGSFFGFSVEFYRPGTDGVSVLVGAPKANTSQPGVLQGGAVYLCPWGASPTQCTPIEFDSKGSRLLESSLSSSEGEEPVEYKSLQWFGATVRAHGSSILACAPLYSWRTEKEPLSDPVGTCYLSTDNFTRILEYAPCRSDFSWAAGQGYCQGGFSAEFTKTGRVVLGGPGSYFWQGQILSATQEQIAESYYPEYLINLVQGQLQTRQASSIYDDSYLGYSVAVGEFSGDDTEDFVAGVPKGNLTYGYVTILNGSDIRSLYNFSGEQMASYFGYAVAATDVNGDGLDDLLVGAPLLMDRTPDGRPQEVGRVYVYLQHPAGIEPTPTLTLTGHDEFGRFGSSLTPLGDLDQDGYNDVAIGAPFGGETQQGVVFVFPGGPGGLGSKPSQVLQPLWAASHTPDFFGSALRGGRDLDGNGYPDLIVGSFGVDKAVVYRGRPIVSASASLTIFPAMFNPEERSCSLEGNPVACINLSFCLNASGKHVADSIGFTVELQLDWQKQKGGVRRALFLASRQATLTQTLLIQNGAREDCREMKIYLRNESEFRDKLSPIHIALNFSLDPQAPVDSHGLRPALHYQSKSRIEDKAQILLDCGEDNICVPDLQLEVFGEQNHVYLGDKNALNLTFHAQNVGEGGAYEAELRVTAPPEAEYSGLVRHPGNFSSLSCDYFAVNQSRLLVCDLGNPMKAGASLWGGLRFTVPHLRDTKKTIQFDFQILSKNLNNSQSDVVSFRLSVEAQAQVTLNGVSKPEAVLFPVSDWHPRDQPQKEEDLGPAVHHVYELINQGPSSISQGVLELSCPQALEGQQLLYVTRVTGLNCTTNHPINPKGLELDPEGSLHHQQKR
Sequence of Integrin alpha-5/beta-1 (P08648 895-1049 limits assumed): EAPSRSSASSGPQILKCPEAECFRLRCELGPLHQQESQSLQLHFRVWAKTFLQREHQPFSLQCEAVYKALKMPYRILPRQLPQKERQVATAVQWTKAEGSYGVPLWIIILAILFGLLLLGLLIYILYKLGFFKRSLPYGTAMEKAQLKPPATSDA

Regarding `COc1ccc(C[C@@H]2NC(=O)[C@H](CC(=O)O)NC(=O)CNC(=O)[C@H](CCCN=C(N)N)NC(=O)[C@H](Cc3c[nH]cn3)NC(=O)[C@H](CCCN=C(N)N)NC(=O)[C@@H](N)CCC/N=C(/N)NC(=O)[C@@H](N)C3(CCCCC3)SSC[C@@H](C(=O)N[C@@H](CCCN=C(N)N)C(=O)O)NC(=O)[C@H](CCCN=C(N)N)NC2=O)cc1` [R(Pmc)-G-H-R-G-D-(Y-OMe)-R-C-R] (H-RRHRGDY(Me)RCR-OH; linker 1-9 via X2), the IC50 (in experiment [1]; on Integrin alpha-5/beta-1) was 6.2 µM throughout.

On to `COc1ccc(C[C@@H]2NC(=O)[C@H](CC(=O)O)NC(=O)CNC(=O)[C@H](CCCN=C(N)N)NC(=O)[C@H](Cc3c[nH]cn3)NC(=O)[C@H](CC(N)=O)NC(=O)[C@@H](N)CCC/N=C(/N)NC(=O)[C@@H](N)C3(CCCCC3)SSC[C@@H](C(=O)N[C@@H](CCCN=C(N)N)C(=O)O)NC(=O)[C@H](CCCN=C(N)N)NC2=O)cc1` [R(Pmc)-N-H-R-G-D-(Y-OMe)-R-C-R] (H-RNHRGDY(Me)RCR-OH; linker 1-9 via X2), for which the IC50 (in experiment [1]; at Integrin alpha-V/beta-5) was 4.7 µM each time.

What is called IC50 is the midpoint of a concentration-inhibition curve. Read a high IC50 as weaker potency.

These data come from BindingDB's records for doi:10.1021/jm00027a001 (Telios Pharmaceuticals, 1994).
